Screening results (PubChem)
Only some compounds are listed: those with a hit (about 1.8% of all), similar ones and a draw of the others.
SIAE primary: blocks human sialic acid acetylesterase; Q9HAT2; SIAE FP-Rh probe binding, fluorescence polarization; inhibition, % at 9.66 µM; 370,000 compounds, 0.69% hits; AID 1053197;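 active = inhibition above a cutoff: mean of compounds within the control limits plus 3 SD of those, cut at about 17% in these data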;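 note: 0% = plate median of compound wells and 100% = probe without SIAE protein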
TCR CD3 inh: inhibitors of human TCR-CD3 interaction. inhibition, % at 9.4 µM. 360,000 compounds, 0.37% hits. TAMRA-labeled TCR probe fluorescence, biochemical;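 note: recombinant mutant TCR 2C K166C tagged with TAMRA read by polarization; 0% = receptor in buffer alone and 100% = receptor with positive control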
HTRA1 inh: inhibitors of human serine peptidase HTRA1 | Q92743 | recombinant HTRA1, FP-rhodamine activity-based probe, fluorescence polarization | inhibition, % at 5.96 µM | 340,000 compounds, 0.5% hits | AID 504803; in the data active = inhibition above about 36%;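 note: 0% = enzyme with DMSO and 100% = wells lacking enzyme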
Tn6 DDE FP: DD(E)-Tn6 binding inhibition, primary FP screen. P02675. Fibrin DD(E) TRITC-Tn6 fluorescence polarization displacement. inhibition, % at 8.3 µM. 370,000 compounds, 0.21% hits;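 active = inhibition above a per-campaign cutoff: mean of compounds within control limits plus 3 SD, cut at about 15% in these data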;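 note: 0% = median of all compound wells on the plate and 100% = blocking peptide control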
mABHD4 FP: ABHD4 (mouse) inhibition, primary FP screen | Q8VD66 | purified mABHD4, FP-Rh probe fluorescence polarization | AID 720543 | 370,000 compounds, 0.54% hits | inhibition, % at 8.92 µM;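 active = inhibition exceeding the mean over every tested compound plus 3 SD, cut at about 30% in these data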;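 note: 0% = plate median of compound wells and 100% = S159A mutant with DMSO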
Target sequence (Q8VD66 whole entry, looked up): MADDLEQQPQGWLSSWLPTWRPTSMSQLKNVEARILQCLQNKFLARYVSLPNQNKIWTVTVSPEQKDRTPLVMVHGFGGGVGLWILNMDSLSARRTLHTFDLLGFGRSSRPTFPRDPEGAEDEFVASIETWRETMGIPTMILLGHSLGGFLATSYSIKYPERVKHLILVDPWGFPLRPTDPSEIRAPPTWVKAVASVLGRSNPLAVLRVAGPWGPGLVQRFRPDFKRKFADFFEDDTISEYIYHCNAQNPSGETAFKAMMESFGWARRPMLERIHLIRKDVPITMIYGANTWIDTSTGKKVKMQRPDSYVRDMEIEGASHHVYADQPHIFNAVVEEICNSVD
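Assay system: mouse ABHD4 enzyme, wild type / Also added: fluorescent activity-based probe FP-Rh / Doses: single nominal dose of 8.92 µM, 0.89% DMSO final / Timing: 45 min compound pre-incubation plus 60 min probe step, 25 °C / Signal: FP readout, ex 525 nm / em 598 nm / Control set: S159A mutant/DMSO as 100%, compound-well median as 0%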
DDE Tn7 FP inh: inhibitors of Tn7 peptide binding to human fibrin DD(E); P02675; FP displacement of FITC-Tn7 peptide from fibrin DD(E); 0% = median of compound wells per plate; inhibition, % at 8.3 µM; 370,000 compounds, 0.13% hits;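 active = inhibition above the mean of compounds falling within the control limits plus 3 SD of them, cut at about 14% in these data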;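 note: 0% = plate median of compound wells and 100% = 10 µM Aha-Tn7 peptide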
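Assay system: Human fibrin DD(E) protein | Medium: Tris buffer with calcium and detergent, pH 7.8 | Reagent: 0.1 µM fluorescent Tn7 | Compound dosing: Single point at 8.3 µM | Times: 10 min preincubation, 3 h with tracer, room temperature | Detection: Fluorescence polarization of the labelled Tn7 tracer | Controls: Aha-Tn7 high control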
BSA TAMRA ctr: interferes with TAMRA-BSA probe, flagging TCR-CD3 hits | shares compounds with TCR CD3 inh | TAMRA-labeled BSA probe fluorescence counterscreen | inhibition, % at 9.4 µM | 1,200 compounds, 10% hits | AID 652035; in the data active = inhibition above about 23%;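 note: 0% = buffer low control and 100% = reference high control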
TCR-CD3 conf: TCR-CD3 interaction inhibition, confirmation; shares compounds with TCR CD3 inh; TAMRA-labeled TCR probe fluorescence binding assay; inhibition, % at 9.4 µM; 1,200 compounds, 48% hits; AID 652036
* marks the source's active call; other numbers are inactive results; x = no result shown. Cut-off read from the data, not from the text of the source, unless noted: active = inhibition above about 19%; inactive = the rest.

SMILES	SIAE primary	TCR CD3 inh	HTRA1 inh	Tn6 DDE FP	mABHD4 FP	DDE Tn7 FP inh	BSA TAMRA ctr	TCR-CD3 conf
CCCCCC[C@H](CC)CN(C(=O)Oc1ccccc1)c1ccccc1	-1	x	x	4	-2	6	x	x
CCCCCCCCN1C(=O)[C@@H](CC(=O)NCc2cccc(C(F)(F)F)c2)C[C@@]2(C(=O)OC)C1=C[C@H](C(C)C)O[C@@H]2C1CC1	4	x	x	4	1	1	x	x
O=C(c1ccc(Cl)c(Cl)c1)N1CCC(Oc2cccnc2)CC1	5	x	x	8	-1	6	x	x
CCN(CC)CCC(c1cc(OC)c(OC)c(OC)c1)c1c(OC)cc(OC)c2ccc(=O)oc12 (configuration not stated)	1	96*	-3	12	0	2	7	0
COCCN(C(=O)COC(=O)c1cc2c(s1)CCC2)c1c(N)n(Cc2ccccc2)c(=O)[nH]c1=O	9	27*	7	0	20	-7	-15	37*
CCn1ncc([C@@H]2C[C@H]3CN(Cc4cccc(Cl)c4)C(=O)[C@]34CCCN24)c1C	-3	-4	x	-4	-1	5	x	x
CC(C)c1cc(C(=O)O)c2ccccc2n1	4	34*	8	3	7	-10	8	6
Cc1c(C)n(CC(O)CN2CCCCC2)c2ccccc12 (configuration not stated)	4	0	4	4	20	-6	x	x
c1nc(NCC2CCCCO2)c2cc(-c3ccc4c(c3)OCO4)ccc2n1 (configuration not stated)	-7	x	x	-14	-3	-1	x	x
COc1ccc(N2CC(C(=O)N3CCCC(C)C3)CC2=O)cc1 (configuration not stated)	2	142*	3	1	-5	4	0	0
Cc1ccc(S(=O)(=O)N2CCC(C(=O)NNC(=O)c3ccccc3O)CC2)cc1	-2	52*	20	5	6	-6	-5	36*
CCOC(=O)c1c2c(n(C)c1C)C(=O)C(=O)c1ccc(Br)cc1-2	1	-4	7	1	2	0	x	x
O=C1CCC2(CCCCC2)N1CCCO	0	x	x	1	3	1	x	x
C[C@@H]1COc2cc(F)ccc2S(=O)(=O)N1C	0	x	x	4	4	3	x	x
C/C=C/c1ccccc1OCCCN1CCC(C(O)(c2ccccc2)c2ccccc2)CC1	-12	x	x	5	8	-4	x	x
O=C(OC12CCCN(C1)/C(=C/c1cccc(Cl)c1)C2)c1ccccc1 (configuration not stated)	0	x	x	-7	3	-4	x	x
Brc1ccc(-c2nn3c(-c4ccccn4)nnc3s2)o1	7	30*	12	3	4	8	1	12
COc1ccc(CN(C2CCCC2)S(=O)(=O)c2ccc(-n3cnnn3)cc2)cc1OC	5	82*	-8	-3	-10	-1	-2	1
Nc1c(N(Cc2ccccc2)C(=O)COc2ccc(F)cc2Cl)c(=O)[nH]c(=O)n1Cc1ccccc1	-4	21*	12	-3	-6	-4	-9	21*
O=C(NCc1nnnn1-c1ccc(Cl)cc1)C1CC(=O)N(c2ccc(F)cc2)C1 (configuration not stated)	2	0	3	-10	-6	2	x	x
COC(=O)c1ccccc1NC(=O)/C=N/O	-3	-1	2	-2	4	2	x	x
C=CCN1C(=O)[C@H](CC(=O)NCC23CC4CC(CC(C4)C2)C3)[C@@]2(C(=O)OCC)CCCC=C12	-1	x	x	-11	-2	-3	x	x
CN(CC1CCOCC1)C(=O)CC1C(=O)NCCN1C/C=C/c1ccccc1 (configuration not stated)	-2	95*	3	-5	0	4	-1	0
COc1cc(N=Cc2c(CO)cnc(C)c2O)cc(OC)c1OC	7	-5	-2	9	3	2	x	x
O=[N+]([O-])c1cc(Cc2ccccc2)cc(C=Nc2ccc(N3CCOCC3)cc2)c1O	x	x	29	x	x	x	x	x
SMILES	SIAE primary	TCR CD3 inh	HTRA1 inh	Tn6 DDE FP	mABHD4 FP	DDE Tn7 FP inh	BSA TAMRA ctr	TCR-CD3 conf
Cc1ccc(NS(=O)(=O)c2ccc(C(=O)NNC(=O)c3ccccc3O)cc2)cc1	10	20*	-14	2	7	-3	-16	9
COc1ccccc1CC1CC(=O)N(c2cccc(Cl)c2C)C1=O (configuration not stated)	-2	19*	5	1	0	-4	1	1
COCCCNC(=O)CC(C)c1ccccc1 (configuration not stated)	-1	110*	-4	9	2	-12	3	6
CCC(C)(C)NC(=O)Cc1ccc(Cl)cc1	1	33*	x	6	1	-5	-7	-1
O=C(CN1C(=O)c2ccccc2S1(=O)=O)NC1CCCC1	4	22*	5	-2	3	-1	-1	2
COc1ccccc1OCC(=O)N/N=C/C=C/c1ccc([N+](=O)[O-])o1	16	27*	0	1	24	-2	-1	1
O=C(NNC(=O)c1ccccc1O)c1ccc(Br)cc1	3	23*	24	5	4	1	-4	21*
CCOC(=O)c1cnc(Cc2ccccc2)[nH]c1=O	-3	33*	0	3	0	4	2	1
Cc1cc(=O)[nH]c(N/N=C/c2c(C)nn(-c3ccccc3)c2C)n1	2	-2	4	-7	1	4	x	x
COc1ccc(N2CC(C(=O)N/N=C/c3cc([N+](=O)[O-])ccc3O)CC2=O)cc1 (configuration not stated)	-3	25*	9	-2	2	11	-1	15
CC(=O)NNC(=S)NC(=O)c1ccc(C)cc1	11	23*	5	-10	5	-4	1	20*
CC(C)(C)c1nc2sc3c(c2c(=O)o1)CCCC3	5	-1	-2	3	-2	-2	x	x
CCN(CC)S(=O)(=O)c1ccc(NC(=O)C2c3ccccc3Oc3ccccc32)cc1	-99	45*	-77	-8	-39	-4	0	2
O=C(NCc1ccco1)C1CCCN(S(=O)(=O)c2cccs2)C1 (configuration not stated)	0	x	x	6	-2	-2	x	x
COc1ccc2c(c1)c(C(=O)N/N=C/c1ccc(Br)cc1)c(C)n2C	0	7	-17	3	-2	-1	x	x
